Assays:
TbAdoMetDC [1] = target: T1, TbAdoMetDC (Trypanosoma brucei brucei, UniProt P50244); assay: Inhibition modality: substrate titrations, Lineweaver–Burk analysis; assay type: biochemical; conditions: substrate titrations at four inhibitor concentrations
T1 sequence (P50244 86-370 limits assumed): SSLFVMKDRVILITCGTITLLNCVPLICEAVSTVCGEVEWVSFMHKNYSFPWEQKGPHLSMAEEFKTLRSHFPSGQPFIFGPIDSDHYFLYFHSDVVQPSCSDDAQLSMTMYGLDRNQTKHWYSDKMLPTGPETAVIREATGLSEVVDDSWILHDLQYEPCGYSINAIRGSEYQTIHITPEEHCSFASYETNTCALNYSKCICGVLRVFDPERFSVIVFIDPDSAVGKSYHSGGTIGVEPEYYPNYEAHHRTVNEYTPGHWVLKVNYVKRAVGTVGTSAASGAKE
Outline: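 Recombinant T. brucei AdoMetDC/prozyme heterodimer. Product (decarboxylated AdoMet) formation was measured across varied S-adenosyl-L-methionine concentrations at four test-compound concentrations. Product was quantified by RapidFire–mass spectrometry. Final DMSO in enzyme assays was 2%. Substrate titrations were analysed by double-reciprocal Lineweaver–Burk plot to assign inhibition modality.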

[2] = tested on: bloodstream form T. brucei Lister 427; assay: ATP–bioluminescence-based bloodstream form T. brucei cell viability assay; conditions: Trypanosoma brucei, 48 h, read-out: Tb427 EC50
[3] = Metabolic stability in hepatic microsomes; assay type: in vitro ADME, male CD-1 mouse and mixed-gender human
[4] = tested on: prozyme protein levels in T. brucei cells; assay: Western blot analysis of prozyme levels in treated T. brucei cells; assay type: cell-based; conditions: 24 h treatment at 1.5 × EC50
TbAdoMetDC [5] = target: T1, TbAdoMetDC; assay: Rapid dilution assay for reversibility of inhibition; assay type: biochemical; conditions: 30 min with 36 μM inhibitor, then 100-fold dilution; pH 7.2
Outline: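 Recombinant T. brucei AdoMetDC/prozyme was pre-equilibrated with test compound for 30 min. It was then diluted 100-fold, to a non-inhibitory level, into reaction buffer containing 50 μM S-adenosyl-L-methionine (~Km) to start the reaction. Aliquots were quenched every 5 min, and decarboxylated AdoMet was quantified by RapidFire–MS. Progress curves were compared with a vehicle control.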

[6] = target: T2, T. brucei AdoMetDC/prozyme (Trypanosoma brucei brucei, UniProt P50244); assay: biochemical
T2 sequence (P50244 86-370 limits assumed): T1 sequence (P50244 86-370 limits assumed)

[7] = tested on: MDCKII-hMDR1 monolayer cells; assay: MDCKII-hMDR1 monolayer BBB permeability assay ± Pgp inhibitor GF120918; assay type: in vitro ADME
[8] = tested on: T. brucei AdoMetDC/prozyme; assay: biochemical; conditions: pH 7.2; human vs T. brucei AdoMetDC
human AdoMetDC = target: T3, human AdoMetDC (Homo sapiens, UniProt P17707); assay: RapidFire–MS-based AdoMetDC enzyme activity assay; assay type: biochemical; conditions: read-out: Hs IC50; pH 7.2; mean, triplicate, 95% CI in parentheses
T3 sequence (P17707 1-334): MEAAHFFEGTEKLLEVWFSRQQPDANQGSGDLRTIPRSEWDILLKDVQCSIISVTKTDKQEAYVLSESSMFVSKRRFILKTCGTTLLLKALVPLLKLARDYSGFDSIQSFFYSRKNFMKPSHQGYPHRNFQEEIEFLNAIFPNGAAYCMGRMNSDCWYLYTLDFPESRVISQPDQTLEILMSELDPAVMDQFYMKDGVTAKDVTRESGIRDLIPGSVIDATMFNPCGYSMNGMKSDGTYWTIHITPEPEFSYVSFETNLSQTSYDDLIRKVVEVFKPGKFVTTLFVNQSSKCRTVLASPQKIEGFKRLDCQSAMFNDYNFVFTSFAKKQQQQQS

Structure (SMILES) | EC50 [2] [µM] | also measured
Cc1cc(Nc2cc(Cl)cc(Cl)c2)nc(N)n1 [Compound 7] | 5.6 | modality of inhibition (TbAdoMetDC [1]): competitive inhibition; metabolic stability [3]: poor metabolic stability; prozyme protein level vs vehicle-only control [4]: induced prozyme above the vehicle-only control levels; recovery of enzyme activity after dilution of inhibitor (reversibility) (TbAdoMetDC [5]): fully recovered; IC90 ([6]; pH 7.2, read-out: IC90 for TbAdoMetDC): ~36 µM; Pgp-mediated efflux substrate [7]: not a substrate of Pgp-mediated efflux
Nc1nccc(Nc2cc(Cl)cc(Cl)c2)n1 [Compound 8] | 9.9 | prozyme protein level vs vehicle-only control [4]: induced prozyme above the vehicle-only control levels
Nc1nc(Cl)cc(Nc2cc(Cl)cc(Cl)c2)n1 [Compound 13] | 8.9 | prozyme protein level vs vehicle-only control [4]: vehicle-only levels of the prozyme protein
Nc1cc(Nc2cc(Cl)cc(Cl)c2)ccn1 [Compound 21, N^4-(3,5-Dichlorophenyl)pyridine-2,4-diamine] | 11 | IC50 ([6]; Tb IC50, pH 7.2, mean, triplicate, 95% CI in parentheses): 29 µM
Cc1cc(Nc2cc(Cl)cc(Cl)c2)ncn1 [Compound 23, N-(3,5-Dichlorophenyl)-6-methylpyrimidin-4-amine] | 27 | prozyme protein level vs vehicle-only control [4]: vehicle-only levels of the prozyme protein
Cc1cc(Nc2cc(Br)cc(Br)c2)nc(N)n1 [Compound 44, N^4-(3,5-Dibromophenyl)-6-methylpyrimidine-2,4-diamine] | 4.8 | selectivity ratio (HsIC50/TbIC50) [8]: exceeded 100
Cc1cc(Nc2cc(Cl)c(F)c(Cl)c2)nc(N)n1 [Compound 62, N^4-(3,5-Dichloro-4-fluorophenyl)-6-methylpyrimidine-2,4-diamine] | 4.8 | IC50 (human AdoMetDC): 160 µM; selectivity ratio (HsIC50/TbIC50) [8]: exceeded 100
Cc1cc(Nc2cc(Cl)cc(-c3cc(C(F)(F)F)cc(C(F)(F)F)c3)c2)nc(N)n1 [Compound 106, N^4-(5-Chloro-3′,5′-bis(trifluoromethyl)-[1,1′-biphenyl]-3-yl)-6-methylpyrimidine-2,4-diamine] | 0.53 | 
Cc1cc(Nc2cc(Cl)cc(-c3ccc4ccccc4c3)c2)nc(N)n1 [Compound 107, N^4-(3-Chloro-5-(naphthalen-2-yl)phenyl)-6-methylpyrimidine-2,4-diamine] | 1.7 | 
Cc1cc(Nc2cc(Cl)cc(-c3cc4ccccc4c4ccccc34)c2)nc(N)n1 [Compound 108, N^4-(3-Chloro-5-(phenanthren-9-yl)phenyl)-6-methylpyrimidine-2,4-diamine] | 1.8 | 
Cc1cc(Nc2cc(Cl)cc(-c3ccc4c(c3)OCO4)c2)nc(N)n1 [Compound 109, N^4-(3-(Benzo[d][1,3]dioxol-5-yl)-5-chlorophenyl)-6-methylpyrimidine-2,4-diamine] | 2.3 | 
Cc1cc(Nc2cc(Cl)cc(-c3ccc4nonc4c3)c2)nc(N)n1 [Compound 110, N^4-(3-(Benzo[c][1,2,5]oxadiazol-5-yl)-5-chlorophenyl)-6-methylpyrimidine-2,4-diamine] | 0.57 | 
Cc1cc(Nc2cc(Cl)cc(-c3ccoc3)c2)nc(N)n1 [Compound 111, N^4-(3-Chloro-5-(furan-3-yl)phenyl)-6-methylpyrimidine-2,4-diamine] | 7.1 | 
Cc1cc(Nc2cc(Cl)cc(-c3cc4ccccc4o3)c2)nc(N)n1 [Compound 112, N^4-(3-(Benzofuran-2-yl)-5-chlorophenyl)-6-methylpyrimidine-2,4-diamine] | 1.4 | 
Cc1cc(Nc2cc(Cl)cc(-c3ccsc3)c2)nc(N)n1 [Compound 113, N^4-(3-Chloro-5-(thiophen-3-yl)phenyl)-6-methylpyrimidine-2,4-diamine] | 29 | 
Cc1cc(Nc2cc(Cl)cc(-c3cc4ccccc4s3)c2)nc(N)n1 [Compound 114, N^4-(3-(Benzo[b]thiophen-2-yl)-5-chlorophenyl)-6-methylpyrimidine-2,4-diamine] | 1.6 | 
Cc1cc(Nc2cc(Cl)cc(-c3cncs3)c2)nc(N)n1 [Compound 115, N^4-(3-Chloro-5-(thiazol-5-yl)phenyl)-6-methylpyrimidine-2,4-diamine] | 3.6 | 
Cc1cc(Nc2cc(Cl)cc(-c3cnn(C)c3)c2)nc(N)n1 [Compound 116, N^4-(3-Chloro-5-(1-methyl-1H-pyrazol-4-yl)phenyl)-6-methylpyrimidine-2,4-diamine] | 6.7 | 
Cc1cc(Nc2cc(Cl)cc(-c3cncnc3)c2)nc(N)n1 [Compound 117, N^4-(3-Chloro-5-(pyrimidin-5-yl)phenyl)-6-methylpyrimidine-2,4-diamine] | 58 | 
CCc1cc(Nc2cc(C)nc(N)n2)cc(-c2ccc(F)cc2)c1 [Compound 118, N^4-(5-Ethyl-4′-fluoro-[1,1′-biphenyl]-3-yl)-6-methylpyrimidine-2,4-diamine] | 1.3 | 

Reference: publication PMC5965259 (Journal of medicinal chemistry, 2018)
